This is an account of results in ChEMBL document CHEMBL4038323, “Discovery and Kinetic Profiling of 7-Aryl-1,2,4-triazolo[4,3-a]pyridines: Positive Allosteric Modulators of the Metabotropic Glutamate Receptor 2” (J Med Chem, 2017).

The target of assay [1] is Metabotropic glutamate receptor 7 (Homo sapiens) (UniProt Q14831). Put plainly: Agonist activity at human metabotropic glutamate receptor 7 expressed in HEK293 cells assessed as induction of Ca2+ internalization after 1 hr by fluo-4-AM dye based fluorescence assay. The assay is classed as functional, cell-based.
Assay [2] deals with Metabotropic glutamate receptor 1 (Homo sapiens) (UniProt Q13255). Briefly: Agonist activity at human metabotropic glutamate receptor 1 expressed in HEK293 cells assessed as induction of Ca2+ internalization after 1 hr by fluo-4-AM dye based fluorescence assay. The format is functional, cell-based.
Chain of Metabotropic glutamate receptor 1 (Homo sapiens) (Q13255 19-1194 limits assumed): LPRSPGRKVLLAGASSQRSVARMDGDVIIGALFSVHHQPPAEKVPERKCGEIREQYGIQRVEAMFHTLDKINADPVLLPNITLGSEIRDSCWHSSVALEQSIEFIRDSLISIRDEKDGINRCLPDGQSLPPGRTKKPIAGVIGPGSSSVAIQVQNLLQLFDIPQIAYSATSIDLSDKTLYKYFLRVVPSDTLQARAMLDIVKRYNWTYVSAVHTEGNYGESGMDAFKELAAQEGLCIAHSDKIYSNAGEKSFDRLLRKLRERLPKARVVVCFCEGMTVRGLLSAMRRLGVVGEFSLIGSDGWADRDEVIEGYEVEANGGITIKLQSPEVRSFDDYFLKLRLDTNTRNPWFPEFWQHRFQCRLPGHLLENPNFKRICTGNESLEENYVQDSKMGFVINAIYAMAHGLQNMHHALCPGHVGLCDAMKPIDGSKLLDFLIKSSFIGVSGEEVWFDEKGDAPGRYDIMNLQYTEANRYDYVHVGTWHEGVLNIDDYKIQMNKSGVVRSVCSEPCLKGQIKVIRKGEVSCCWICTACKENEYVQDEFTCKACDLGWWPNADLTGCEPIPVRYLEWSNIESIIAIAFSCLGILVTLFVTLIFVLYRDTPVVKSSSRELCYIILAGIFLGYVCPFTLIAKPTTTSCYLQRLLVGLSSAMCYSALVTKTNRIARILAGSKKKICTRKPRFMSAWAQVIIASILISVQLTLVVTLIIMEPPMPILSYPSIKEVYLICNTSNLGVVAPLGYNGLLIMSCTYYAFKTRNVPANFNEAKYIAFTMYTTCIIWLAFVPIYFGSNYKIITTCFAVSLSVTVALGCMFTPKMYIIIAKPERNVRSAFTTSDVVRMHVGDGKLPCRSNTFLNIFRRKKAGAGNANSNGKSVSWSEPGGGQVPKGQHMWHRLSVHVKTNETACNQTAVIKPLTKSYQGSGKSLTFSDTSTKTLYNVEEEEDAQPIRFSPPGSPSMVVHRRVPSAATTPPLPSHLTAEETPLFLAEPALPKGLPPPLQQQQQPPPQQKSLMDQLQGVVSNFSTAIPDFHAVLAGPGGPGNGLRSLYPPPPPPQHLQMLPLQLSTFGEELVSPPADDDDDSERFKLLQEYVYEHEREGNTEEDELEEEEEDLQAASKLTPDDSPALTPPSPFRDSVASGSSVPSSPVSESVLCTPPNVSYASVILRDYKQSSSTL
The target in assay [3] is Metabotropic glutamate receptor 6 (Rattus norvegicus) (UniProt P35349). Briefly: Agonist activity at rat metabotropic glutamate receptor 6 expressed in CHO cell membranes assessed as increase in [35S]GTPgammaS binding preincubated for 30 mins followed by [35S]GTPgammaS addition measured after 30 mins by Topcount scintillation counting method. The assay is classed as functional.
Chain of Metabotropic glutamate receptor 6 (Rattus norvegicus) (P35349 whole entry): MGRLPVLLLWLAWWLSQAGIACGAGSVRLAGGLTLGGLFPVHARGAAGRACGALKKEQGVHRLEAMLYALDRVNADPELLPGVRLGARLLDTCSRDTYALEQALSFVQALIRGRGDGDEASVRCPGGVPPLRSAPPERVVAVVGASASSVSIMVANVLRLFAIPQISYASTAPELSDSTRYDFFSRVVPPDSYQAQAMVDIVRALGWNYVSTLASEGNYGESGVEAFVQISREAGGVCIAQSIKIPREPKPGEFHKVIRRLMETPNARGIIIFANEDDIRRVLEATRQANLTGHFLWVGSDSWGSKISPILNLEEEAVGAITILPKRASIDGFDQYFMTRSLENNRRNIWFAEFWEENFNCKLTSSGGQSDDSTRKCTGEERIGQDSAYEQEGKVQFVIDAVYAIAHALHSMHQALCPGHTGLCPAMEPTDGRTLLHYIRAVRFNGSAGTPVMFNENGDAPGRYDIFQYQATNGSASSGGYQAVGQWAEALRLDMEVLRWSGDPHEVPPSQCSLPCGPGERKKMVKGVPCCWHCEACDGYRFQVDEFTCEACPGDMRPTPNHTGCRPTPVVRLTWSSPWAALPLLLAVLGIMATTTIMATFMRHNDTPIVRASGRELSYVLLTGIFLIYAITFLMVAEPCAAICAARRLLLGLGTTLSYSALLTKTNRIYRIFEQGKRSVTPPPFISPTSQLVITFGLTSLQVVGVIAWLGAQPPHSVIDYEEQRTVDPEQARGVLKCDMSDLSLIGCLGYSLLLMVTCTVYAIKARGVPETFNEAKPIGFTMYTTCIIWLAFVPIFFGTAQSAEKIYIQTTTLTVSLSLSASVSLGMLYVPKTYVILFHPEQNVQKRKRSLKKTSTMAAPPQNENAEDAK

In assay [4] the target is T1, Metabotropic glutamate receptor 2 (Homo sapiens, UniProt Q14416). Put plainly: Binding affinity to human metabotropic glutamate receptor 2 expressed in CHOK1 cell membranes by scintillation proximity assay. A general note: SPA uses beads or plates that emit light when radiolabelled molecules are held near them.
The target in assay [5] is Metabotropic glutamate receptor 3 (Homo sapiens) (UniProt Q14832). Put plainly: Agonist activity at human metabotropic glutamate receptor 3 expressed in HEK293 cells assessed as induction of Ca2+ internalization after 1 hr by fluo-4-AM dye based fluorescence assay. The assay is classed as functional, cell-based.
Assay [6] addresses T1, Metabotropic glutamate receptor 2. Put plainly: Positive allosteric modulation of human metabotropic glutamate receptor 2 expressed in CHOK1 cell membranes assessed as increase in glutamate-induced [35S]GTPgammaS binding preincubated for 30 mins followed by [35S]GTPgammaS addition measured after 30 mins by Topcount scintillation counting method. The format is functional. On the technique in general: GTPγS resists hydrolysis and so accumulates on activated G proteins.

Assay [7] has as its target Metabotropic glutamate receptor 5 (Homo sapiens) (UniProt P41594). Put plainly: Antagonist activity at human metabotropic glutamate receptor 5 expressed in HEK293 cells assessed as inhibition of glutamate-induced Ca2+ internalization after 1 hr by fluo-4-AM dye based fluorescence assay. The assay is classed as functional, cell-based.
Assay [8] addresses Metabotropic glutamate receptor 4 (Homo sapiens) (UniProt Q14833). Briefly: Antagonist activity at human metabotropic glutamate receptor 4 assessed as inhibition of glutamate-induced [35S]GTPgammaS binding preincubated for 30 mins followed by [35S]GTPgammaS addition measured after 30 mins by Topcount scintillation counting method. The assay is classed as functional.
Assay [9] shares this target. Briefly: Agonist activity at human metabotropic glutamate receptor 4 assessed as increase in [35S]GTPgammaS binding preincubated for 30 mins followed by [35S]GTPgammaS addition measured after 30 mins by Topcount scintillation counting method. The assay is classed as functional.
The target in assay [10] is Metabotropic glutamate receptor 7 (Homo sapiens) (UniProt Q14831). Put plainly: Antagonist activity at human metabotropic glutamate receptor 7 expressed in HEK293 cells assessed as inhibition of glutamate-induced Ca2+ internalization after 1 hr by fluo-4-AM dye based fluorescence assay. The format is functional, cell-based.
Assay [11] concerns the target Metabotropic glutamate receptor 5 (Homo sapiens) (UniProt P41594). Put plainly: Agonist activity at human metabotropic glutamate receptor 5 expressed in HEK293 cells assessed as induction of Ca2+ internalization after 1 hr by fluo-4-AM dye based fluorescence assay. The format is functional, cell-based.
The target of assay [12] is Metabotropic glutamate receptor 3 (Homo sapiens) (UniProt Q14832). Put plainly: Antagonist activity at human metabotropic glutamate receptor 3 expressed in HEK293 cells assessed as inhibition of glutamate-induced Ca2+ internalization after 1 hr by fluo-4-AM dye based fluorescence assay. The assay is classed as functional, cell-based.
Assay [13] has as its target Metabotropic glutamate receptor 8 (Homo sapiens) (UniProt O00222). Briefly: Antagonist activity at human metabotropic glutamate receptor 8 expressed in HEK293 cells assessed as inhibition of glutamate-induced Ca2+ internalization after 1 hr by fluo-4-AM dye based fluorescence assay. The format is functional, cell-based.
For assay [14] the target is unchanged. Briefly: Agonist activity at human metabotropic glutamate receptor 8 expressed in HEK293 cells assessed as induction of Ca2+ internalization after 1 hr by fluo-4-AM dye based fluorescence assay. The assay is classed as functional, cell-based.
Assay [15] has as its target T1, Metabotropic glutamate receptor 2. Briefly: Displacement of [3H]JNJ-46281222 from human metabotropic glutamate receptor 2 expressed in CHOK1 cell membranes assessed as association rate constant measured every 30 sec for 120 mins by scintillation proximity assay. The gist of the method: (§1)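 For the SPA competition association, CHO-K1_hmGlu2 membranes (20 µg) were pre-coupled 30 min to WGA SPA beads, then mixed with 6 nM [3H]JNJ-46281222, competitor and 1 mM glutamate. Counts were read every 30 s for 120 min at 28°C.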
A general note: In a radioligand displacement assay an active substance lowers the binding of a labelled ligand.
Target sequence in this assay (Q14416 19-872 limits assumed): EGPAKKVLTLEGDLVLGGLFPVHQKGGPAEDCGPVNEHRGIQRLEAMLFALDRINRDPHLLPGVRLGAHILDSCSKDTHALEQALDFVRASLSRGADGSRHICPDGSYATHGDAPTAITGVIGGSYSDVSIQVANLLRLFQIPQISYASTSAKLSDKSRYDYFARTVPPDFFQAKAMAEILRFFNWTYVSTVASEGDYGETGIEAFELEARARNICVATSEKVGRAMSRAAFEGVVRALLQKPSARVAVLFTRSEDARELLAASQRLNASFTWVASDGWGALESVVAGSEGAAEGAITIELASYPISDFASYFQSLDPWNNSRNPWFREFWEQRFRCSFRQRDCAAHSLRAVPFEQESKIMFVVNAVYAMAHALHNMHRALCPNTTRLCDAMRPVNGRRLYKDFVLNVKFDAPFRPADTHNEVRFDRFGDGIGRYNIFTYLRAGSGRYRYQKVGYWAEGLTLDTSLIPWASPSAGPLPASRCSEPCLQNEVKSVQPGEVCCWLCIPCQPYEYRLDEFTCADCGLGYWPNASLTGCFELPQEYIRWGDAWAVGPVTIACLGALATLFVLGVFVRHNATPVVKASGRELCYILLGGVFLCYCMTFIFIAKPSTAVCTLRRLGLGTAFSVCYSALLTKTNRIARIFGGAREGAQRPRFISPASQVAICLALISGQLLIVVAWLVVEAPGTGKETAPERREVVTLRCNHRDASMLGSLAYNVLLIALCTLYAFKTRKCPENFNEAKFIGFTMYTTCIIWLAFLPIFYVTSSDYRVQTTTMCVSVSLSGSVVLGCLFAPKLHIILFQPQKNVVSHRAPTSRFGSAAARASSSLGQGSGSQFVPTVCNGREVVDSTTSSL

Assay [16] shares this target. Briefly: Displacement of [3H]-JNJ46281222 from human metabotropic glutamate receptor 2 expressed in CHOK1 cell membranes after 60 mins by microbeta counting analysis.
Assay [17] deals with Metabotropic glutamate receptor 5 (Homo sapiens) (UniProt P41594). Briefly: Positive allosteric modulation of human metabotropic glutamate receptor 5 expressed in HEK293 cells assessed as induction of Ca2+ […] after 1 hr in the presence of glutamate by fluo-4-AM dye based fluorescence assay. The assay is classed as functional, cell-based.
Chain of Metabotropic glutamate receptor 5 (Homo sapiens) (P41594 21-1212 limits assumed): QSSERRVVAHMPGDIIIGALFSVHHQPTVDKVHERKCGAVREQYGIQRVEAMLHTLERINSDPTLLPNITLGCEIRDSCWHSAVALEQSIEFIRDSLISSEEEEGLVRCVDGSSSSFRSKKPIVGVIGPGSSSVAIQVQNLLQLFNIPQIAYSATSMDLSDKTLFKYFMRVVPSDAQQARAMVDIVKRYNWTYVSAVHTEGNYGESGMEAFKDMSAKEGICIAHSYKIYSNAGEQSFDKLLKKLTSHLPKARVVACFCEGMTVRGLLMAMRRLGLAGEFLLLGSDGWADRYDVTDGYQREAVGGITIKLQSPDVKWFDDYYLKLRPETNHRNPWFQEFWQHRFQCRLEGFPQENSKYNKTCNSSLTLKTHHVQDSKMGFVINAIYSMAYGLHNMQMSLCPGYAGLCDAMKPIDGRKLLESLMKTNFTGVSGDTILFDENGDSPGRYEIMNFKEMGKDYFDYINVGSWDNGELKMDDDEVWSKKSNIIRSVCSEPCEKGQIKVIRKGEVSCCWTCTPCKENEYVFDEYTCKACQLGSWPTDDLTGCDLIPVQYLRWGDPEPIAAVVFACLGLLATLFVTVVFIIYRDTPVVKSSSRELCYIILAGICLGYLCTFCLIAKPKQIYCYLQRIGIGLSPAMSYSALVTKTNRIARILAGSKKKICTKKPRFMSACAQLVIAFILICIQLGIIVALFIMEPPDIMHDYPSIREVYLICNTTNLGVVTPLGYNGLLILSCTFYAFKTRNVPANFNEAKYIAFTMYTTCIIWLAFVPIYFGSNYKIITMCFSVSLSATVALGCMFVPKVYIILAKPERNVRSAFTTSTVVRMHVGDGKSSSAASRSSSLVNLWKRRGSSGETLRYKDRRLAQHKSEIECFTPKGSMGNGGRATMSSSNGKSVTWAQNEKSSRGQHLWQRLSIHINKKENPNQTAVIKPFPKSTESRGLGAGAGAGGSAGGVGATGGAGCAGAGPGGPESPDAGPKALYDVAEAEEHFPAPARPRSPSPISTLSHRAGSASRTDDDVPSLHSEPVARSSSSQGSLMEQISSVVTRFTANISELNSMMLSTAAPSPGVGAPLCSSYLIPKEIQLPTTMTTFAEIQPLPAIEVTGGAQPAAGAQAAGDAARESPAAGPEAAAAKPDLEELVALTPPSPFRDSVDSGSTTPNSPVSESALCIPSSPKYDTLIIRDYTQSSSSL
For assay [18], the target named is T1, Metabotropic glutamate receptor 2. Put plainly: Displacement of [3H]JNJ-46281222 from human metabotropic glutamate receptor 2 expressed in CHOK1 cell membranes assessed as residence time measured every 30 sec for 120 mins by scintillation proximity assay. The essentials:
as §1
Target sequence in this assay (Q14416 19-872 limits assumed): as the sequence (Q14416 19-872 limits assumed) above

Assay [19] shares this target. Briefly: Displacement of [3H]JNJ-46281222 from human metabotropic glutamate receptor 2 expressed in CHOK1 cell membranes assessed as dissociation rate constant measured every 30 sec for 120 mins by scintillation proximity assay. The essentials:
as §1
Target sequence in this assay (Q14416 19-872 limits assumed): as above

In assay [20] the target is Metabotropic glutamate receptor 6 (Rattus norvegicus) (UniProt P35349). Briefly: Antagonist activity at rat metabotropic glutamate receptor 6 expressed in CHO cell membranes assessed as inhibition of glutamate-induced [35S]GTPgammaS binding preincubated for 30 mins followed by [35S]GTPgammaS addition measured after 30 mins by Topcount scintillation counting method. The assay is classed as functional.

The target in assay [21] is Metabotropic glutamate receptor 1 (Homo sapiens) (UniProt Q13255). Put plainly: Antagonist activity at human metabotropic glutamate receptor 1 expressed in HEK293 cells assessed as inhibition of glutamate-induced Ca2+ internalization after 1 hr by fluo-4-AM dye based fluorescence assay. The assay is classed as functional, cell-based.

SMILES strings stand for the structures. Activity calls are given as the source filed them. The calls are words filed in the database; no cut-off is given here.

Chain of Metabotropic glutamate receptor 8 (Homo sapiens) (O00222 whole entry): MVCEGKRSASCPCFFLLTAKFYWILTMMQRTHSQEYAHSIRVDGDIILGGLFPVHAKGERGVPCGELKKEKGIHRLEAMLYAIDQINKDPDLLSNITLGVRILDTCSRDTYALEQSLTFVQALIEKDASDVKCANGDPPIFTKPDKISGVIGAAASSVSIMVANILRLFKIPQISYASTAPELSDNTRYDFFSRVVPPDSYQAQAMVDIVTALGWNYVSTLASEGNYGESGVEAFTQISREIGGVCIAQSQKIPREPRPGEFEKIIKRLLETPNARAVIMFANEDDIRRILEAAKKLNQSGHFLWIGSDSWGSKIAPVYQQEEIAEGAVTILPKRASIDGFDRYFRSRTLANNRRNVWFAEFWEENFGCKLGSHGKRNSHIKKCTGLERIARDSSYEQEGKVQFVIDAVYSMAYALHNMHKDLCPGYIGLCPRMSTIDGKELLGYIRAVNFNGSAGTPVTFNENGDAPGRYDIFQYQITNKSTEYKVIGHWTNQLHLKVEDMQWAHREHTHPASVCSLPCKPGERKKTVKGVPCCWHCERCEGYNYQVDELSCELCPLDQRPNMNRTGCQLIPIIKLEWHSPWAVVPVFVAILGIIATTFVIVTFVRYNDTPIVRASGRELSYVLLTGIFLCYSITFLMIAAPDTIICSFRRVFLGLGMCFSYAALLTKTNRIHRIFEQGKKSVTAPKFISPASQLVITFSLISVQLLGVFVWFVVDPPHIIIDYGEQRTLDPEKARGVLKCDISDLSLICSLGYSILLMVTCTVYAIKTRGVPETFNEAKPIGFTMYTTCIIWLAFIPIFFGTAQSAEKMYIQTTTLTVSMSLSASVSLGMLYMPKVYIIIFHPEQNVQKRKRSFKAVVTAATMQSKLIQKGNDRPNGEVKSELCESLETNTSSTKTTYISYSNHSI

For `O[C@H]1CC[C@H](Nc2ccc(-c3ccn4c(CC(F)(F)F)nnc4c3Cl)cc2Cl)CC1`, the outcome in assay [1], in assay [2], in assay [3], in assay [5], in [9] and in assay [11] was inactive. Besides, the outcome in [14] and in [17] was inactive. Also, the Kd – broadly, the equilibrium constant for the complex coming apart – in [4] is 10.8 nM. The EC50 (in general, the concentration needed to bring the measured effect to its halfway point) in [6] was 41.7 nM. Besides, the inhibition entry in assay [7], in [8], in assay [10], in assay [12], in assay [13] and in [20] was “inactive” in each case. Also, the inhibition result in assay [21] was “inactive”. Moreover, the K in [15] is 6.7 ×10⁶ /M/min; in [19] it was 0.074 min⁻¹. Besides, in [16], affinity was put at a Ki of 6.03 nM. In addition, the TIME in assay [18] is 0.227 h.

On to `Fc1cc(-c2ccn3c(CC4CC4)nnc3c2Cl)ccc1NC1CC1`, for which the result in [1], in assay [2], in assay [3], in assay [5], in [9] and in assay [11] was inactive. Further, the result in [14] and in assay [17] was inactive. Further, the Kd in [4] stood at 12.7 nM. The EC50 in [6] is 63.1 nM. Besides, the inhibition entry in assay [7], in assay [8], in assay [10], in [12], in assay [13] and in [20] was “inactive” throughout. In addition, the inhibition result in assay [21] was “inactive”. Also, the K in assay [15] was 4.8 ×10⁶ /M/min; in assay [19], 0.061 min⁻¹. Besides, in assay [16], the Ki (usually a measure of affinity in units of concentration, obtained from inhibition or displacement) is 10.2 nM. Also, the TIME in [18] came to 0.273 h.

In assay [4], `Clc1cc(-c2ccn3c(CC4CC4)nnc3c2Cl)ccc1NC1CCOCC1` yielded a Kd of 19.5 nM. The EC50 in assay [6] was 148 nM. In addition, the K in assay [15] amounted to 7 ×10⁶ /M/min; in assay [19], 0.136 min⁻¹. This molecule also gave a Ki in assay [16] of 38.9 nM. In assay [18], the TIME is 0.122 h.

For the molecule `Cc1ccc(Oc2ccc(-c3ccn4c(CC5CC5)nnc4c3Cl)cc2Cl)c(C)n1`, the result in assay [1], in assay [2], in assay [3], in assay [5], in [9] and in [11] was inactive. The outcome in [14] and in [17] was inactive. The same molecule registered a Kd in assay [4] of 1 nM. For the same molecule, the EC50 in [6] was 12.3 nM. Moreover, the inhibition entry in assay [7], in [8], in assay [10], in assay [12], in assay [13] and in [20] was “inactive” throughout. For the same molecule, the inhibition entry in assay [21] is “inactive”. For the same molecule, the K in assay [15] is 6.2 ×10⁷ /M/min; in assay [19] it was 0.061 min⁻¹. This molecule also showed a Ki in [16] of 6.03 nM. The TIME in [18] is 0.272 h.

On to `Cc1ccc(Oc2ccc(-c3ccn4c(CC(F)(F)F)nnc4c3Cl)cc2F)c(C)n1`, for which the Kd in assay [4] turned out to be 3.3 nM. The EC50 in [6] was 29.5 nM. The values for the K in [15] and in [19] were 2.9 ×10⁷ /M/min and 0.096 min⁻¹, respectively. In assay [16], this molecule showed a Ki of 7.94 nM. The TIME in assay [18] turned out to be 0.175 h.

The molecule `Fc1cc(-c2ccn3c(CC4CC4)nnc3c2C(F)(F)F)ccc1NC1CC1` displayed a Kd in assay [4] of 1.1 nM. For the same molecule, in assay [6], the EC50 was 30.2 nM. The results for the K in [15] and in assay [19] were 7.7 ×10⁷ /M/min and 0.086 min⁻¹, respectively. This molecule also gave an inhibitory constant (Ki) in assay [16] of 3.63 nM. For the same molecule, the TIME in [18] is 0.198 h.
